Source: ChEMBL document CHEMBL1152571, “Synthesis and biological evaluation of 4-fluoroproline and 4-fluoropyrrolidine-2-acetic acid derivatives as new GABA uptake inhibitors” (Bioorg Med Chem, 2009)
pIC50: −log10 of the molar value.

Experiments:
[1] = biological target: Sodium- and chloride-dependent GABA transporter 1 (Mus musculus, UniProt P31648); assay: Inhibition of GAT1 in mouse D8 cells assessed as [3H]GABA transport by liquid scintillation counting; type: cell-based
Method in brief: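 D8 cells expressing mouse GAT-1 were grown in RPMI 1640 with 10% FBS to near confluence (about 60,000 cells/well), rinsed with PBS and preincubated 10 min at room temperature in HBSS. [3H]GABA was added (151 nM final) for 20 min at room temperature. Uptake was stopped by aspiration and three rapid cold-PBS washes, and cells were lysed in 2 N NaOH. Uptake was counted by scintillation, giving IC50.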

GABA transporter 3 = biological target: T1, GABA transporter 3 (Mus musculus, UniProt P31649); assay: Inhibition of GAT3 in mouse D8 cells assessed as [3H]GABA transport by liquid scintillation counting; type: cell-based
T1 sequence (P31649 whole entry): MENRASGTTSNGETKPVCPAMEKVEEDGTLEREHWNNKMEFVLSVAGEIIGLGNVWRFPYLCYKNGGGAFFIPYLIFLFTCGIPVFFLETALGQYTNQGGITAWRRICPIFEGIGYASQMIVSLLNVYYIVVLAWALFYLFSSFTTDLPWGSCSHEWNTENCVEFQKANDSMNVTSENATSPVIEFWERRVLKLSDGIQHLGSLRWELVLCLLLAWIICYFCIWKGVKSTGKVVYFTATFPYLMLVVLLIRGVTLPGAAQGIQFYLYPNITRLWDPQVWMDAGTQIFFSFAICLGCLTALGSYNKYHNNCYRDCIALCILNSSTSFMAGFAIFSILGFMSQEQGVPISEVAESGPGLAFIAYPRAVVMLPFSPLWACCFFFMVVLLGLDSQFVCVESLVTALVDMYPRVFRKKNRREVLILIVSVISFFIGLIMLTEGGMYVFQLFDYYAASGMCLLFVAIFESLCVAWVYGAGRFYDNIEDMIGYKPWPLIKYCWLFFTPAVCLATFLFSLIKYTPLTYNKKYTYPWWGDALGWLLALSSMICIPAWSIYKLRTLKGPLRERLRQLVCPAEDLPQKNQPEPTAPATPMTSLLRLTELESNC

Structure (SMILES)	pIC50 [1]	pIC50 (GABA transporter 3)
Cc1ccsc1C(=CCCN1CCC[C@H]1CC(=O)O)c1sccc1C	6.47	4.58
O=C(O)[C@@H]1C[C@@H](O)CN1CCC=C(c1ccccc1)c1ccccc1	4.10	< 4.00
O=C(O)[C@@H]1C[C@H](F)CN1CCC=C(c1ccccc1)c1ccccc1	< 4.00	–
O=C(O)[C@@H]1CCCN1CCC=C(c1ccccc1)c1ccccc1	5.59	3.51
O=C(O)[C@@H]1C[C@@H](F)CN1CCC=C(c1ccccc1)c1ccccc1	4.17	–
Cc1ccsc1C(=CCCN1CCC[C@@H](C(=O)O)C1)c1sccc1C [TIAGABINE]	6.72	–
O=C(O)C[C@@H]1C[C@@H](O)CN1CCC=C(c1ccccc1)c1ccccc1	5.48	< 4.00
O=C(O)C[C@H]1C[C@H](F)CN1CCC=C(c1ccccc1)c1ccccc1	5.24	–
O=C(O)C[C@@H]1CCCN1CCC=C(c1ccccc1)c1ccccc1	6.40	4.19
Cc1ccsc1C(=CCCN1C[C@@H](O)C[C@H]1CC(=O)O)c1sccc1C	5.29	–
Cc1ccsc1C(=CCCN1CCC[C@H]1C(=O)O)c1sccc1C	6.19	–
Cc1ccsc1C(=CCCN1C[C@H](F)C[C@@H]1CC(=O)O)c1sccc1C	5.53	–

Continued, values first:

pIC50 [1]	pIC50 (GABA transporter 3)	Structure (SMILES)
5.50	< 4.00	Cc1ccsc1C(=CCCN1C[C@H](O)C[C@H]1CC(=O)O)c1sccc1C
5.31	–	Cc1ccsc1C(=CCCN1C[C@@H](F)C[C@@H]1CC(=O)O)c1sccc1C
4.89	–	Cc1ccsc1C(=CCCN1C[C@H](F)C[C@H]1C(=O)O)c1sccc1C
5.31	–	O=C(O)C[C@@H]1C[C@H](O)CN1CCC=C(c1ccccc1)c1ccccc1
5.40	–	O=C(O)C[C@H]1C[C@@H](F)CN1CCC=C(c1ccccc1)c1ccccc1
4.74	–	Cc1ccsc1C(=CCCN1C[C@@H](F)C[C@H]1C(=O)O)c1sccc1C
